Source: paper PMC3623729 (Journal of medicinal chemistry, 2013)
Entries after “also recorded” stand apart in the source; their conditions may differ. Where a name gives a salt, the structure may show the parent alone.

Assays:
[1] = biological target: T1, human RXRα (Homo sapiens, UniProt P19793); assay: RXRE-luciferase reporter gene assay; type: cell-based; settings: for Max IR: maximum induction ratio observed: compounds tested at variable concentrations
T1 sequence (P19793 1-462): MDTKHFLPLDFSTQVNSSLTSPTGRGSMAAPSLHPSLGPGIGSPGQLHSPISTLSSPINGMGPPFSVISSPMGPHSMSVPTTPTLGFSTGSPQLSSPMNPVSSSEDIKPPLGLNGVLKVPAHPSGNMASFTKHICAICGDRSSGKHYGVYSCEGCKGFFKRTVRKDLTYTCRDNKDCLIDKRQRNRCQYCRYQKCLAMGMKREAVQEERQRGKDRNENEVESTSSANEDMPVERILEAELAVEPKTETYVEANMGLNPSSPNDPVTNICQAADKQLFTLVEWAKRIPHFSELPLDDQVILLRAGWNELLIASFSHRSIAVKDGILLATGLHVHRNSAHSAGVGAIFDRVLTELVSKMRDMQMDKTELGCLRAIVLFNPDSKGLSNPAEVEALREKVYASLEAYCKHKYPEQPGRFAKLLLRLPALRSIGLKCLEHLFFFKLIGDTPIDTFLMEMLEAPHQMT

[2] = biological target: T2, VDR (Homo sapiens, UniProt P11473); assay: VDR ultrafiltration affinity assay; type: binding
T2 sequence (P11473 1-427): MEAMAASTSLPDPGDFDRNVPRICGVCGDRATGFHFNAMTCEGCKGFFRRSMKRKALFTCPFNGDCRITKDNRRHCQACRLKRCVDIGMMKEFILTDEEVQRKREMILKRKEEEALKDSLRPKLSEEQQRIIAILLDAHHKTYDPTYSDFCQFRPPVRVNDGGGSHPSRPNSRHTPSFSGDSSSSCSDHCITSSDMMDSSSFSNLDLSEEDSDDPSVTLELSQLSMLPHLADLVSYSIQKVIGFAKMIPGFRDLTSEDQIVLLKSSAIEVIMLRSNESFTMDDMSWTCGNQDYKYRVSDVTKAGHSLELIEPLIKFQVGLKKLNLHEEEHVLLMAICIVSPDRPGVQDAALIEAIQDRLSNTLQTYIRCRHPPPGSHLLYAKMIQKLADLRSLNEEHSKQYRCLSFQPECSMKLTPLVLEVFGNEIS
Method in brief: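 Commercial VDR in storage buffer incubated with test ligand for 30 min at 37 °C, dark, shaking. Ultrafiltered at 12,000 × g, 4 °C, rinsed with ice-cold 50 mM ammonium acetate, 0.1 mM NaCl, pH 8.0. Bound ligand released in methanol with genistein internal standard, dried under N2, analysed by LC-ion trap TOF MS, both polarities, m/z 100–1500. Controls were boiled hVDR or no protein, with lithocholic acid and curcumin as positives.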

[3] = tested on: COS-1 cells; assay: % Cell Survival; type: cell-based; settings: concentration not given
[4] = biological target: T2, VDR; assay: Competitive binding against curcumin for VDR; settings: equimolar concentration
[5] = cited from earlier work
[6] = tested on: MCF-7 breast cancer cells; settings: cited from earlier work

Row | SMILES | RXR activity in words (active / inactive) [1] | Positive VDR signal [2] | other results
1 | CNCCCn1c2c(c3ccc(N)cc3c1=O)C(=O)c1ccccc1-2 [Compound 126] | high activity | 2155086 | 
2 | NCCCCCn1c2c(c3ccccc3c1=O)C(=O)c1ccccc1-2 [Compound 81] |  | 7877048 | 
3 | CC(=O)Nc1ccc2c3c(n(CCCN)c(=O)c2c1)-c1ccccc1C3=O [Compound 131] |  | 4875144 | 
4 | NCCCCCCn1c2c(c3ccccc3c1=O)C(=O)c1ccccc1-2 [Compound 82] |  | 9397620 | 
5 | CC(=O)Nc1ccc2c3c(n(CCCO)c(=O)c2c1)-c1ccccc1C3=O [Compound 132] | inactive |  | % Cell Survival ([3]; Table 7): 90.6%; Max IR: maximum induction ratio observed [1]: NA (NA: Max IR not determined because IR < 2.)
6 | NCCCn1c2c(c3ccc(N)cc3c1=O)C(=O)c1ccccc1-2 [Compound 3, 3-Amino-6-(3'-aminopropyl)-5H-indeno[1,2-c]isoquinoline-5,11-(6H)dione] | high activity | 1903415 | competition with curcumin for binding to VDR [4]: did not compete; metabolism of the ketone group [5]: metabolized to an alcohol, which renders the compound inactive; apoptosis in MCF-7 cells [6]: induce apoptosis in MCF-7 breast cancer cells in a dose-dependent manner
7 | COC(=O)c1ccc2c3c(n(CCCn4ccnc4)c(=O)c2c1)-c1ccccc1C3=O [Compound 68, Methyl 6-(3-(1H-Imidazol-1-yl)propyl)-5,11-dioxo-6,11-dihydro-5H-indeno[1,2-c]isoquinoline-3-carboxylate Hydrochloride] | inactive; also recorded: lack of activity |  | 
8 | Cl.NCCCn1c2c(c3ccc(N)cc3c1=O)Cc1ccccc1-2 [Compound 124, 3-Amino-6-(3-aminopropyl)-6,11-dihydro-5H-indeno[1,2-c]isoquinolin-5-one] | good activity | 1422175 | 
9 | CN(C)CCCn1c2c(c3ccc(N)cc3c1=O)C(=O)c1ccccc1-2 [Compound 121, 3-Amino-6-(3-(dimethylamino)propyl)-5H-indeno[1,2-c]isoquinoline-5,11(6H)-dione] | high activity | 2011978 | 
10 | CNCCCn1c2c(c3ccc(Br)cc3c1=O)C(=O)c1ccccc1-2 [Compound 95, 3-Bromo-5,6-dihydro-6-(3-N-methylaminopropyl)-5,11-dioxo-indeno[1,2-c]isoquinoline] | active |  | 
11 | CCOC(=O)CNc1ccc2c3c(n(CCCN)c(=O)c2c1)-c1ccccc1C3=O [Compound 62] |  | 152467 | 
12 | O=C1c2ccccc2-c2c1c1ccc([N+](=O)[O-])cc1c(=O)n2CCCCO [Compound 120, 6-(4-Hydroxybutyl)-3-nitro-5H-indeno[1,2-c]isoquinoline-5,11(6H)-dione] | inactive |  | 
13 | Cn1c2c(c3ccc(/C=C/C(=O)O)cc3c1=O)C(=O)c1ccccc1-2 [Compound 13, (E)-3-(6-Methyl-5,11-dioxo-6,11-dihydro-5H-indeno[1,2-c]isoquinolin-3-yl)acrylic Acid] | inactive |  | 
14 | COC(=O)/C=C/c1ccc2c3c(n(CCCN)c(=O)c2c1)-c1ccccc1C3=O.Cl [Compound 87, (E)-Methyl 3-(6-(3-Aminopropyl)-5,11-dioxo-6,11-dihydro-5H-indeno[1,2-c]isoquinolin-3-yl)acrylate Hydrochloride] | lack of activity |  | Max IR: maximum induction ratio observed [1]: NA (NA: Max IR not determined because IR < 2.)
15 | COC(=O)c1ccc2c3c(n(CCCN4CCOCC4)c(=O)c2c1)-c1ccccc1C3=O [Compound 69, Methyl 6-(3-Morpholinopropyl)-5,11-dioxo-6,11-dihydro-5H-indeno[1,2-c]isoquinoline-3-carboxylate] | inactive; also recorded: lack of activity |  | 
16 | NCCCn1c2c(c3ccccc3c1=O)C(=O)c1ccccc1-2 [Compound 79] | high activity | 4013179 | % Cell Survival ([3]; Table 3): 52.5%; EC50 [1]: 10.2 µM
17 | Cl.NCCCn1c2c(c3ccc(C(=O)O)cc3c1=O)C(=O)c1ccccc1-2 [Compound 72, 6-(3-Aminopropyl)-5,11-dioxo-6,11-dihydro-5H-indeno[1,2-c]isoquinoline-3-carboxylic Acid Hydrochloride] | lack of activity |  | Max IR: maximum induction ratio observed [1]: NA (NA: Max IR not determined because IR < 2.)
18 | CC(=O)NCCCn1c2c(c3ccc([N+](=O)[O-])cc3c1=O)C(=O)c1ccccc1-2 [Compound 143] | detrimental for activity |  | 
19 | NCCCCn1c2c(c3ccccc3c1=O)C(=O)c1ccccc1-2 [Compound 80] |  | 3320824 | 
20 | COC(=O)c1ccc2c3c(n(CCCN(C)C)c(=O)c2c1)-c1ccccc1C3=O.Cl [Compound 70, Methyl 6-(3-(Dimethylamino)propyl)-5,11-dioxo-6,11-dihydro-5H-indeno[1,2-c]isoquinoline-3-carboxylate Hydrochloride] | active |  | 
21 | CNCCCn1c2c(c3ccc([N+](=O)[O-])cc3c1=O)C(=O)c1ccccc1-2 [Compound 125] | detrimental for activity |  | Max IR: maximum induction ratio observed [1]: NA (NA: Max IR not determined because IR < 2.)
22 | COC(=O)/C=C/c1ccc2c3c(n(C)c(=O)c2c1)-c1ccccc1C3=O [Compound 12, (E)-Methyl 3-(6-Methyl-5,11-dioxo-6,11-dihydro-5H-indeno[1,2-c]isoquinolin-3-yl)acrylate] | inactive |  | 
23 | NC(=O)CCn1c2c(c3ccccc3c1=O)C(=O)c1ccccc1-2 [Compound 107, 3-(5,11-Dioxo-5H-indeno[1,2-c]isoquinolin-6(11H)-yl)propanamide] | inactive |  | Max IR: maximum induction ratio observed [1]: NA (NA: Max IR not determined because IR < 2.)
24 | COc1cc2c3c(n(CCCN)c(=O)c2cc1OC)-c1ccc(F)cc1C3=O [Compound 160] |  |  | Max IR: maximum induction ratio observed [1]: NA (NA: Max IR not determined because IR < 2.)
25 | CC(=O)NCCCn1c2c(c3ccc(N)cc3c1=O)C(=O)c1ccccc1-2 [Compound 144] | significantly reduced the IR |  | 
26 | Cc1ccc2c3c(n(C)c(=O)c2c1)-c1ccccc1C3=O [Compound 36, 3,6-Dimethyl-5H-indeno[1,2-c]isoquinoline-5,11(6H)-dione] | not active |  | 
27 | Cn1c2c(c3ccc(CC(=O)O)cc3c1=O)C(=O)c1ccccc1-2 [Compound 4, 2-(6-Methyl-5,11-dioxo-6,11-dihydro-5H-indeno[1,2-c]isoquinolin-3-yl)acetic Acid] | inactive |  | 
28 | [N-]=[N+]=NCCCn1c2c(c3ccc([N+](=O)[O-])cc3c1=O)C(=O)c1ccccc1-2 [Compound 134] | inactive |  | 
29 | Cn1c2c(c3ccc(C(N)=O)cc3c1=O)C(=O)c1ccccc1-2 [Compound 31, 6-Methyl-5,11-dioxo-6,11-dihydro-5H-indeno[1,2-c]isoquinoline-3-carboxamide] | inactive |  | 
